Laboratory results from PMC9279720 (Acta Pharmaceutica Sinica. B, 2021).

Experiments:
pUL89-C = molecular target: T1, pUL89-C (Human cytomegalovirus, UniProt P16732); assay: In vitro pUL89-C endonuclease assay; assay type: biochemical, HCMV; settings: read-out: Endonuclease inhibition (%) at 20 μmol/L
T1 sequence (P16732 418-674 limits assumed): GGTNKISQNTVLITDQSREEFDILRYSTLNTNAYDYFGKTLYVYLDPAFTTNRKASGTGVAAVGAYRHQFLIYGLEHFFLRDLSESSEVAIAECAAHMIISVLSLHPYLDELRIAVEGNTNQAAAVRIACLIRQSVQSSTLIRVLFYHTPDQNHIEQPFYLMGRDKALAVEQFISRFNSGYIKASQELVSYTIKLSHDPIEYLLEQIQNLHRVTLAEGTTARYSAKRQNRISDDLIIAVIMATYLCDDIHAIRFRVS

HCMV ADCREGFP [1] = assay: HCMV replication assay; assay type: cell-based, Human cytomegalovirus (HCMV); settings: for SI (selectivity index, CC50/EC50): CC50 (HFF) / EC50 (HCMV); for Antiviral activity/potency in words: concentrations up to 50 μmol/L
Cell viability assay = assay type: cell-based; settings: human, HFF cells (no virus)
HCMV ADCREGFP [2] = assay: Time of addition assay; assay type: cell-based, Human cytomegalovirus (HCMV); settings: 5 × EC50, added at indicated times post infection
Method in brief: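 HFFs seeded at 1.75 × 10^4 cells/well, grown 24 h in DMEM/10% FBS/1% P/S, then inoculated at MOI 0.01. Cells were held in DMEM with 5% FBS, 1% P/S and 0.5% DMSO until compound was added. GFP intensity was read after lysis; triplicate-well means were normalized to DMSO.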

HCMV ADCREGFP [3] = assay: Compound withdrawal assay; assay type: cell-based, Human cytomegalovirus (HCMV); settings: 5 × EC50, removed at indicated times, read at 168 h
Method in brief: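 HFFs in DMEM/5% FBS, inoculated with the virus at MOI 0.01 for 2 h before compound or 0.5% DMSO was added. At each withdrawal time, wells were washed twice in PBS and refed with 0.5% DMSO medium. Cells were lysed in Tris/DTT/Triton buffer and GFP read at ex/em 495/515 nm. Triplicate-well means.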

[4] = Plasma stability assay, human plasma; assay type: in vitro ADME; settings: for half-life at 1 μmol/L: human, plasma, pH 7.4; for Plasma stability in words: species not told apart in the sentence (human and mouse in Table 3)
Method in brief: (§1)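 Test compound (1 μmol/L final) incubated at 37 °C in human or CD-1 mouse plasma diluted to 80% with 0.1 mol/L potassium phosphate, pH 7.4. Aliquots taken at time points up to […], quenched with acetonitrile/0.1% formic acid and centrifuged at 4 °C. Percent remaining and half-life determined by LC/MS/MS.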

[5] = Plasma stability assay, mouse plasma; assay type: in vitro ADME, mouse (CD-1); settings: CD-1, mouse, pH 7.4
Method in brief: as §1

[6] = Microsomal stability assay, human liver microsomes; assay type: in vitro ADME; settings: for half-life at 1 μmol/L: human, liver microsomes, pH 7.4; for Microsomal stability in words: species not told apart in the sentence (human and mouse in Table 3)
Method in brief: (§2)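 Test compound (1 μmol/L final) incubated at 37 °C with liver microsomes (human or CD-1 mouse; 0.5 mg/mL protein) and 1 mmol/L MgCl2 in 0.1 mol/L potassium phosphate, pH 7.4. Reaction started with NADPH (1 mmol/L final); a no-NADPH control and a verapamil positive control were run alongside. Samples taken up to 60 min and quenched in acetonitrile/0.1% formic acid. Half-life determined by LC/MS/MS.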

[7] = Microsomal stability assay, mouse liver microsomes; assay type: in vitro ADME; settings: CD-1, mouse, pH 7.4
Method in brief: as §2

[8] = Parallel artificial membrane permeability assay; assay type: in vitro ADME; settings: for Papp at 5 h, 2 μmol/L: PAMPA
Method in brief: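 Pre-coated lipid PAMPA plate system. Donor wells held test compound at 2 μmol/L in DPBS; acceptor wells held blank DPBS. Incubated 5 h at 25 °C without agitation. Donor and acceptor concentrations measured by LC/MS/MS. Pe calculated from an equilibrium-concentration equation (filter area 0.3 cm2). Compounds classed as high or low permeability at a cutoff of 1.5 × 10−6 cm/s.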

HFF cells = assay: Cell viability assay; assay type: cell-based; settings: for Cytotoxicity in words: HFFs

| Compound | inhibition at 20 µM (pUL89-C) | SI (selectivity index, CC50/EC50) (HCMV ADCREGFP [1]) | CC50 at 168 h (Cell viability assay) | also measured |
| --- | --- | --- | --- | --- |
| O=C(NCCc1ccc(F)cc1F)c1cn(Cc2ccc(F)cc2)cc(O)c1=O [Compound 12] | 10% | >116 | > 50 µM | Time of addition, result in words (HCMV ADCREGFP [2]): inhibit viral replication at a stage between when GCV and LTV are active; Compound withdrawal, result in words (HCMV ADCREGFP [3]): inhibit a step in viral replication between LTV and GCV; half-life at 1 μmol/L [4]: > 24 h; Plasma stability in words [4]: excellent; half-life at 1 μmol/L [5]: > 24 h; half-life at 1 μmol/L [6]: 0.668 ± 0.03 h; Microsomal stability in words [6]: good; half-life at 1 μmol/L [7]: 0.433 ± 0.0167 h; PAMPA permeability class [8]: high permeability; Papp at 5 h, 2 μmol/L [8]: 4.5 ± 0.9 ×10⁻⁶ cm/s |
| Cc1cc(CNC(=O)c2cn(Cc3ccc(F)cc3)cc(O)c2=O)ccc1F [Compound 8s] | 6% | 10 | 10 ± 5.4 µM |  |
| O=C(NCc1c(F)cccc1Cl)c1cn(Cc2ccc(F)cc2)cc(O)c1=O [Compound 8p] | 5% |  |  | viability at 168 h, 50 μmol/L (Cell viability assay): ~50%; Cytotoxicity in words (HFF cells): cytostatic but not a cytotoxic effect; Metabolic activity compared to DMSO (MTS assay) (HFF cells; across all compound concentrations 0.2–50 μmol/L): approximately 50% |
| CN(Cc1ccc(F)cc1F)C(=O)c1cn(Cc2ccc(F)cc2)cc(O)c1=O [Compound 11] | 6% | 8.6 | 12 ± 4.9 µM |  |
| COc1cccc(N2CCN(C3=Nc4c(F)cccc4[C@H](CC(=O)O)N3c3cc(C(F)(F)F)ccc3OC)CC2)c1 [LTV, letermovir, reference compound] |  |  |  | Compound withdrawal, result in words (HCMV ADCREGFP [3]): the viral infection rebounded quickly compared to GCV |
| N#Cc1ccc(CNC(=O)c2cn(Cc3ccc(F)cc3)cc(O)c2=O)c(F)c1 [Compound 8r] | 5% | >42 | > 50 µM |  |
| CC1(C)OB(c2ccc(NC(=O)c3cn(Cc4ccc(F)cc4)cc(O)c3=O)cc2)OC1(C)C [Compound 9c] | 7% | >17 | > 50 µM | Antiviral activity/potency in words (HCMV ADCREGFP [1]): decreased potency; Cytotoxicity in words (HFF cells): no cytotoxicity |
| O=C(NCc1cccc(F)c1)c1cn(Cc2ccc(F)cc2)cc(O)c1=O [Compound 8f] | 7% | 4.0 | 3.9 ± 1.8 µM |  |
| O=C(NCc1cc(F)c(F)cc1F)c1cn(Cc2ccc(F)cc2)cc(O)c1=O [Compound 8v] | 5% | 8.1 | 5.7 ± 2 µM |  |
| O=C(NCc1ccc(Br)cc1F)c1cn(Cc2ccc(F)cc2)cc(O)c1=O [Compound 8q] | 9% | >41 | > 25 µM |  |
| O=C(NCc1ccc(F)cc1)c1cn(Cc2ccc(F)cc2)cc(O)c1=O [Compound 8b] | 7% | 8.2 | 6.4 ± 3.7 µM |  |
| O=C(NCc1ccc(F)cc1F)c1cn(C2CC2)cc(O)c1=O [Compound 14] | 7% | >5.2 | > 25 µM |  |
| O=C(Nc1ccc(F)cc1)c1cn(Cc2ccc(F)cc2)cc(O)c1=O [Compound 9b] | 9% | 6.4 | 5.6 ± 1.3 µM |  |
| O=C(NCc1ccc(F)cc1F)c1cn(Cc2ccccc2)cc(O)c1=O [Compound 13] | 6% | >50 | > 50 µM | Time of addition, result in words (HCMV ADCREGFP [2]): active similar to, or possibly later than, LTV; Compound withdrawal, result in words (HCMV ADCREGFP [3]): viral replication recovered similarly to GCV; half-life at 1 μmol/L [4]: > 24 h; Plasma stability in words [4]: excellent; half-life at 1 μmol/L [5]: > 24 h; half-life at 1 μmol/L [6]: 1.7 ± 0.197 h; Microsomal stability in words [6]: good; half-life at 1 μmol/L [7]: 0.895 ± 0.00667 h; PAMPA permeability class [8]: high permeability; Papp at 5 h, 2 μmol/L [8]: 9.1 ± 1.1 ×10⁻⁶ cm/s |
| O=C(NCc1ccc(C(F)(F)F)cc1F)c1cn(Cc2ccc(F)cc2)cc(O)c1=O [Compound 8u] | 3% | >46 | > 25 µM |  |
| O=C(NCc1ccc(F)c(Cl)c1)c1cn(Cc2ccc(F)cc2)cc(O)c1=O [Compound 8n] | 5% | 6.3 | 3.9 ± 2.3 µM |  |
| O=C(NCc1ccc(F)cc1F)c1cn(Cc2ccc(F)cc2)ccc1=O [Compound 17] | 5% | >7.6 | > 50 µM |  |
| CC(NC(=O)c1cn(Cc2ccc(F)cc2)cc(O)c1=O)c1ccc(F)cc1F (centres unmarked) [Compound 10] | 5% | >94 | > 50 µM |  |
| O=C(NCc1ccccc1F)c1cn(Cc2ccc(F)cc2)cc(O)c1=O [Compound 8e] | 6% | 3.6 | 5.8 ± 2.1 µM |  |
| O=C(NCc1ccc(Cl)cc1F)c1cn(Cc2ccc(F)cc2)cc(O)c1=O [Compound 8k] | 14% | 4.4 | 2.4 ± 0.07 µM |  |
| CCOC(=O)c1cn(Cc2ccc(F)cc2)ccc1=O [Compound 42] | 7% |  | > 50 µM | Antiviral activity/potency in words (HCMV ADCREGFP [1]): no antiviral activity |
| O=C(NCc1ccc(F)cc1F)c1c[nH]cc(O)c1=O [Compound 15] | 7% | >6.3 | > 50 µM |  |
| O=C(NCc1ccccc1)c1cn(Cc2ccc(F)cc2)cc(O)c1=O [Compound 8d] | 9% | 4.7 | 7.1 ± 6.4 µM |  |
| Nc1nc(O)c2ncn(COC(CO)CO)c2n1 [Compound 1, ganciclovir, reference compound] |  | >50 | > 50 µM |  |
